# Measurements reported in publication PMC4834512 (Innate Immunity, 2016).
# Several values for one entry are separate records, joined by “and”; a condition that tells them apart may be missing. Equal values may be shown once.
# Tests used:
# LPS from E. coli = experiment: LPS inactivation by PMB in plasma, LAL test; assay type: biochemical, Escherichia coli; settings: 5 ng/ml LPS from E. coli, fresh human heparinized plasma, 60 min 37℃
# Method in brief: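 Fresh human heparinized plasma spiked with E. coli LPS (5 or 0.5 ng/ml) was incubated with test compound at 0, 10, 100, 250, 500 and 1000 ng/ml for 60 min at 37℃ in pyrogen-free glass vials. Endotoxin activity was read by kinetic chromogenic LAL test. ENC50 is the concentration reducing activity by 50% relative to LPS-spiked plasma without test compound.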
# plasma proteins [1] = assay type: in vitro ADME, human
# Method in brief: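 Fresh citrate-anticoagulated plasma from three donors was spiked with 1 µg/ml test compound. Aliquots were centrifuged (10,000 g, 20 min) through ultrafiltration membranes of 10, 30, 50 or 100 kDa MMCO, and filtrates were stored at −20℃. Drug in filtrates was measured by competitive ELISA (detection limit 1 ng/ml; samples diluted into 0–100 ng/ml range). Total protein was measured by automated analyser. The same filtration was run in 0.9% NaCl to check binding to the filter.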
# plasma proteins [2] = settings: assumed value from the literature; cited from earlier work
substance,measurement,setting,value
Polymyxin B [PMB],ENC50 (endotoxin neutralizing concentration),LPS from E. coli,381 ng/mL and < 400 ng/mL
same,PMB % of + control in filtrate,"plasma proteins [1]; 100 kDa MMCO, citrate plasma, 1 µg/ml PMB, ultrafiltration 10,000 g 20 min, ELISA, mean ± SD n = 3",25 ± 13%
same,PMB-content of filtrates compared with a PMB-solution without plasma,"plasma proteins [1]; membranes with smaller pores than 100 kDa MMCO (10, 30, 50 kDa)",< 10%
same,Plasma protein binding of PMB,plasma proteins [2],up to 90%
